These results are taken from ChEMBL document CHEMBL1135528, “Monocyclic human tachykinin NK-2 receptor antagonists as evolution of a potent bicyclic antagonist: QSAR and site-directed mutagenesis studies” (J Med Chem, 2002).

Positions count from the first letter of the chain named. Calls of active or inactive are those of the source. No cut-off for these calls is given here. *1 amine or outer side, *2 acyl side, *3 side chain or, on linkers, in order; H or OH if unused. Where a SMILES comes first, the peptide text is derived from it. Bridges are numbered along the chain shown (N, C = ends). [ ]: non-standard residue; d: D form. Suc = O=C(CCC(=O)[*:2])[*:1]; Dap = NC[C@H](N)C(=O)O

The target in one assay is T1, Substance-K receptor (Homo sapiens, UniProt P21452).
T1 sequence (P21452 whole entry): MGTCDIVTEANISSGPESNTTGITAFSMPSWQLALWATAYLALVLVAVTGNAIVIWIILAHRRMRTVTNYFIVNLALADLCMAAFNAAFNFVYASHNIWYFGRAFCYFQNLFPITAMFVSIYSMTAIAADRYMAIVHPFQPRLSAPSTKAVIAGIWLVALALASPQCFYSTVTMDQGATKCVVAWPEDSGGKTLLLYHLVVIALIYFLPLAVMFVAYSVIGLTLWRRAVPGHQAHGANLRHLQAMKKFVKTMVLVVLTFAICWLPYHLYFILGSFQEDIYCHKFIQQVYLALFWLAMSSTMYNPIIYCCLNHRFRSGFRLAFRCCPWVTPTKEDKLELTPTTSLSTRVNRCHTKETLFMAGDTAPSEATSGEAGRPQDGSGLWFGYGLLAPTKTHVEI
As to the kind of experiment: Inhibitory affinity constant (pKi) against tachykinin receptor 2 (NK-2R) using heterologous competition experiments. Summed up:
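Buffer was 50 mM Tris-HCl pH 7.4. Competitors ranged 0.3 pM–10 μM. Filter-bound radioactivity was counted, and pKi was obtained by fitting competition curves. Mean ± sem of duplicate experiments.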

Assay [1] deals with T2, Substance-K receptor (Homo sapiens), P21452 [C167A].
T2 sequence (whole entry): T1 sequence (P21452 whole entry) with C167A

Assay [2] deals with Substance-K receptor (Homo sapiens), P21452 [F112A].
Assay [3] has as its system Substance-K receptor (Homo sapiens), P21452 [F293A].
In assay [4] the test system is Substance-K receptor (Homo sapiens), P21452 [H198A].
Assay [5] deals with Substance-K receptor (Homo sapiens), P21452 [I202F].
For assay [6], the system named is Substance-K receptor (Homo sapiens), P21452 [N110A].
The test system of assay [7] is Substance-K receptor (Homo sapiens), P21452 [Q166A].
The test system of assay [8] is T3, Substance-K receptor (Homo sapiens), P21452 [S170A].
T3 sequence (whole entry): T1 sequence (P21452 whole entry) with S170A

Assay [9] concerns Substance-K receptor (Homo sapiens), P21452 [T171A].
The subject of assay [10] is T4, Substance-K receptor (Homo sapiens), P21452 [W263A].
T4 sequence (whole entry): T1 sequence (P21452 whole entry) with W263A

Assay [11] concerns Substance-K receptor (Homo sapiens), P21452 [Y107A].
The test system of assay [12] is Substance-K receptor (Homo sapiens), P21452 [Y169A].
The test system of assay [13] is Substance-K receptor (Homo sapiens), P21452 [Y206F].
Assay [14] relates to Substance-K receptor (Homo sapiens), P21452 [Y269A].
In assay [15] the test system is Substance-K receptor (Homo sapiens), P21452 [Y269F].
Assay [16] has as its system Substance-K receptor (Homo sapiens), P21452 [Y289F].
Assay [17] has as its system Substance-K receptor (Homo sapiens), P21452 [Y289T].
Assay [18] relates to T5, Substance-K receptor (Homo sapiens), P21452 [Y266F].
T5 sequence (whole entry): T1 sequence (P21452 whole entry) with Y266F

Sequence of Substance-K receptor (Homo sapiens), P21452 [Y206F] (P21452 whole entry Y206F): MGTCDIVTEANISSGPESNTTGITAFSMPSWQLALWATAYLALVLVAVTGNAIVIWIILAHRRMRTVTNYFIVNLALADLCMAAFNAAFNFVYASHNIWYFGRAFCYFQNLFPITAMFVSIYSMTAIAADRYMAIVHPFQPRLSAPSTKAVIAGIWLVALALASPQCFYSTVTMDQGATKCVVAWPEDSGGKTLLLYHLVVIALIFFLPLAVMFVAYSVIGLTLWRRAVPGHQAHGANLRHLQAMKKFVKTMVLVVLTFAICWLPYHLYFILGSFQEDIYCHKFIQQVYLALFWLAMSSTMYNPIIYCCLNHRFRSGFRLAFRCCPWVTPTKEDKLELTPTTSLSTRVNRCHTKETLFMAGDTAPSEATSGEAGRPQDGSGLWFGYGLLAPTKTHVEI
Sequence of Substance-K receptor (Homo sapiens), P21452 [T171A] (P21452 whole entry T171A): as the sequence (P21452 whole entry Y206F) above, with T171A, F206Y counted along it
Sequence of Substance-K receptor (Homo sapiens), P21452 [Y107A] (P21452 whole entry Y107A): as the sequence (P21452 whole entry Y206F) above, with Y107A, F206Y counted along it
Sequence of Substance-K receptor (Homo sapiens), P21452 [Y289F] (P21452 whole entry Y289F): as the sequence (P21452 whole entry Y206F) above, with F206Y, Y289F counted along it
Sequence of Substance-K receptor (Homo sapiens), P21452 [I202F] (P21452 whole entry I202F): as the sequence (P21452 whole entry Y206F) above, with I202F, F206Y counted along it
Sequence of Substance-K receptor (Homo sapiens), P21452 [Y269F] (P21452 whole entry Y269F): as the sequence (P21452 whole entry Y206F) above, with F206Y, Y269F counted along it
Sequence of Substance-K receptor (Homo sapiens), P21452 [Y289T] (P21452 whole entry Y289T): as the sequence (P21452 whole entry Y206F) above, with F206Y, Y289T counted along it
Sequence of Substance-K receptor (Homo sapiens), P21452 [N110A] (P21452 whole entry N110A): as the sequence (P21452 whole entry Y206F) above, with N110A, F206Y counted along it
Sequence of Substance-K receptor (Homo sapiens), P21452 [F293A] (P21452 whole entry F293A): as the sequence (P21452 whole entry Y206F) above, with F206Y, F293A counted along it
Sequence of Substance-K receptor (Homo sapiens), P21452 [Y269A] (P21452 whole entry Y269A): as the sequence (P21452 whole entry Y206F) above, with F206Y, Y269A counted along it
Sequence of Substance-K receptor (Homo sapiens), P21452 [H198A] (P21452 whole entry H198A): as the sequence (P21452 whole entry Y206F) above, with H198A, F206Y counted along it
Sequence of Substance-K receptor (Homo sapiens), P21452 [F112A] (P21452 whole entry F112A): as the sequence (P21452 whole entry Y206F) above, with F112A, F206Y counted along it
Sequence of Substance-K receptor (Homo sapiens), P21452 [Q166A] (P21452 whole entry Q166A): as the sequence (P21452 whole entry Y206F) above, with Q166A, F206Y counted along it
Sequence of Substance-K receptor (Homo sapiens), P21452 [Y169A] (P21452 whole entry Y169A): as the sequence (P21452 whole entry Y206F) above, with Y169A, F206Y counted along it

For the compound `O=C1CCC(=O)N[C@@H](Cc2c[nH]c3ccccc23)C(=O)N[C@@H](Cc2ccccc2)C(=O)N[C@H](Cc2c[nH]c3ccccc23)CN1`, affinity at Substance-K receptor was put at a Ki of 3.16 nM.
`O=C1C[C@@H](NC(=O)CN2CCC(N3CCCCC3)CC2)C(=O)NC[C@H](Cc2ccccc2)NC(=O)[C@H](Cc2ccccc2)NC(=O)[C@H](Cc2c[nH]c3ccccc23)N1`: at Substance-K receptor, the Ki – broadly, the dissociation constant of the complex between target and ligand, obtained from inhibition or displacement – was 0.398 nM.
On the same count and under the same terms, to `O=C1C[C@H](NCc2nn[nH]n2)C(=O)NC[C@@H](Cc2ccccc2)NC(=O)[C@H](Cc2ccccc2)NC(=O)[C@H](Cc2c[nH]c3ccccc23)N1` belongs 1.58 nM; to `O=C1C[C@@H](N2CCOCC2)C(=O)NC[C@@H](Cc2ccccc2)NC(=O)[C@H](Cc2ccccc2)NC(=O)[C@H](Cc2c[nH]c3ccccc23)N1`, 0.158 nM.
Same read-out and setting: with `O=C1C[C@@H](NC(=O)CN2CCOCC2)C(=O)NC[C@@H](Cc2ccccc2)NC(=O)[C@H](Cc2ccccc2)NC(=O)[C@H](Cc2c[nH]c3ccccc23)N1` the figure was 0.316 nM.
For `NCCCC(=O)N[C@H]1CC(=O)N[C@@H](Cc2c[nH]c3ccccc23)C(=O)N[C@@H](Cc2ccccc2)C(=O)N[C@H](Cc2ccccc2)CNC1=O`, at Substance-K receptor, the Ki is 7.94 nM.
Still for that read-out and setting: to `O=C1C[C@H](NC(=O)[C@]2(O)C[C@@H](O)[C@@H](O)[C@H](O)C2)C(=O)NC[C@@H](Cc2ccccc2)NC(=O)[C@H](Cc2ccccc2)NC(=O)[C@H](Cc2c[nH]c3ccccc23)N1` belongs 6.31 nM.
The same measure, in the same setting: to `O=C(N[C@H]1CCCCN(Cc2ccccc2)C(=O)[C@H](Cc2ccccc2)NC(=O)[C@H](Cc2c[nH]c3ccccc23)NC1=O)OCc1ccccc1` belongs 5.01 nM.
With `CSCC[C@H](NC(=O)[C@H](CC(C)C)NC(=O)CNC(=O)[C@@H](NC(=O)[C@H](Cc1ccccc1)NC(=O)[C@H](CO)NC(=O)[C@H](CC(=O)O)NC(=O)[C@@H](NC(=O)[C@H](CCCCN)NC(=O)[C@@H](N)Cc1c[nH]cn1)[C@@H](C)O)C(C)C)C(N)=O`, the UB entry in assay [1], in assay [4], in assay [6], in assay [10], in assay [12] and in assay [14] was “inactive” throughout. Further, the UB entry in assay [17] was “inactive”. Moreover, the KD/Ki in [2] worked out at 10.7 nM; in [3], 40 nM; in assay [5], 2.1 nM; in [7], 6.6 nM; in assay [8], 1.9 nM; in assay [9], 5.9 nM. The KD/Ki in assay [11] turned out to be 0.5 nM; in [13] it was 5.9 nM; in assay [15] it was 5.3 nM; in assay [16] it was 2 nM; in assay [18], 2.8 nM.
On Substance-K receptor, `O=C(O)CCC(=O)N[C@H]1CC(=O)N[C@@H](Cc2c[nH]c3ccccc23)C(=O)N[C@@H](Cc2ccccc2)C(=O)N[C@H](Cc2ccccc2)CNC1=O` gave an inhibition constant Ki of 12.6 nM.
Regarding `O=C1CCCNC(=O)[C@@H](Cc2ccccc2)NC(=O)[C@H](Cc2ccccc2)NC(=O)[C@H](Cc2c[nH]c3ccccc23)N1`, at Substance-K receptor, the Ki was 316 nM.
Compound `NC(=O)[C@@H]1CNC(=O)CCC(=O)N[C@@H](Cc2c[nH]c3ccccc23)C(=O)N[C@@H](Cc2ccccc2)C(=O)N1` (Trp-Phe-[Dap]-NH2; linker N-3 via Suc) gave a Ki on Substance-K receptor of 3980 nM.
Still for that read-out and setting: with `O=C1C[C@H](N2CCOCC2)C(=O)NC[C@@H](Cc2ccccc2)NC(=O)[C@H](Cc2ccccc2)NC(=O)[C@H](Cc2c[nH]c3ccccc23)N1` the figure was 0.794 nM.
Same read-out and setting: with `N[C@H]1CC(=O)N[C@@H](Cc2c[nH]c3ccccc23)C(=O)N[C@@H](Cc2ccccc2)C(=O)N[C@H](Cc2ccccc2)CNC1=O` the figure was 3.16 nM; with `O=C1C[C@@H](C(=O)O)NC(=O)[C@@H](Cc2ccc(Cl)c(Cl)c2)NC(=O)[C@H](Cc2ccccc2)NC(=O)[C@H](Cc2c[nH]c3ccccc23)N1`, 398 nM; with `N=C(N)NCC(=O)N[C@H]1CC(=O)N[C@@H](Cc2c[nH]c3ccccc23)C(=O)N[C@@H](Cc2ccccc2)C(=O)N[C@H](Cc2ccccc2)CNC1=O`, 3.98 nM.
Still for that read-out and setting: with `C=CCOC(=O)[C@@H]1CC(=O)N[C@@H](Cc2c[nH]c3ccccc23)C(=O)N[C@@H](Cc2ccccc2)C(=O)N[C@H](Cc2ccc(Cl)c(Cl)c2)C(=O)N1` the figure was 316 nM; with `N[C@H]1CC(=O)NC[C@@H](Cc2ccccc2)NC(=O)[C@H](Cc2ccccc2)NC(=O)[C@H](Cc2c[nH]c3ccccc23)NC1=O`, 3.16 nM.
